Data set [1] is described as follows: folding enthalpy; higher = less favourable; fluorescence melt of hairpins on a sequencing array, two-state fit. Conditions: sodium 0.088 M. The method, boiled down:
(§1)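 Folding enthalpy and melting temperature come from bootstrapped two-state fits to Cy3 fluorescence of library hairpins carrying annealed Cy3 and quencher oligos on a sequenced MiSeq flow cell. Imaging was done in 50 mM Na-HEPES pH 8.0, 25 mM NaCl, stepping by 2.5 °C up to 60 °C, and signals were normalised to pre-quench Cy3 and to control constructs. Results of four replicates were combined by inverse variance, and fitted temperatures were raised by 9.35 °C to match UV melts.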

A short description of data set [2]: melting temperature; fluorescence melt of hairpins on a sequencing array, two-state fit, raised by 9.35 °C to match UV melts. The note with it: sodium 0.088 M. In outline: as §1

For the sequence GTCATCCGAAAGGAAGAC (((.(((....))).))), the folding enthalpy in data set [1] was -29.9 kcal/mol. Further, in data set [2], the Tm amounted to 49.3 °C.
Taken in the same sequence, the figures for GTCATCGAAAGATTAGAC ((((((....)))..))) were -14 kcal/mol and 32.2 °C.
As for GTCATCGGAAACGACGAC (((.(((....))).))), in data set [1], the folding enthalpy is -29.7 kcal/mol. In data set [2], the Tm amounted to 43.2 °C.
Consider GTCATCGGAAACGATGAC (((((((....))))))), for which the folding enthalpy in data set [1] is -40 kcal/mol. Moreover, in data set [2], the Tm came out at 67.8 °C.
For the sequence GTCATGGGAAACCACGAC (((.(((....))).))), the folding enthalpy in data set [1] was -31.9 kcal/mol. For the same sequence, the Tm in data set [2] came to 39.9 °C.
Taken in the same sequence, the figures for GTCATGGGAAACCATGGC (.(((((....))))).) were -24.1 kcal/mol and 53.2 °C.
Taken in the same sequence, the figures for GTCATGGGAAACCGTGAC ((((.((....)).)))) were -42.3 kcal/mol and 52.9 °C.
For GTCATGGGAAACTGTGAC ((((..(....)..)))), the folding enthalpy in data set [1] was -32.9 kcal/mol. Moreover, the Tm in data set [2] came out at 39.1 °C.
For GTCATTCCGAAAGGAGAC (((..(((....)))))), in that order: -10.2 kcal/mol and 29.2 °C.
For GTCATTGAAAAATGAC ((((((....)))))), in that order: -38.6 kcal/mol and 51.9 °C.
For the sequence GTCATTGGAAACGATGAC (((((.(....).))))), in data set [1], the folding enthalpy is -41.1 kcal/mol. Also, in data set [2], the Tm was found to be 46.7 °C.
For GTCCAACCGAAAGGTGAC (((..(((....)))))), in that order: -16.3 kcal/mol and 37.2 °C.
Regarding GTCCAACGAAAGTTAGAC (((.(((....))).))), the folding enthalpy in data set [1] was -29.6 kcal/mol. Moreover, the Tm in data set [2] is 38.5 °C.
For GTCCACCGAAAGGTAGAC (((.(((....))).))), in that order: -26.4 kcal/mol and 47.4 °C.
For GTCCACCGAAAGGTGAC (((.(((....)))))), in that order: -12.5 kcal/mol and 46.1 °C.
Turning to GTCCACGAAAGTGCAGAC ((((((....)))..))), the folding enthalpy in data set [1] is -16.5 kcal/mol. In addition, in data set [2], the Tm came out at 36.2 °C.
For GTCCACGAAAGTGCGAC ((((((....))).))), in that order: -22.8 kcal/mol and 50.9 °C.
For GTCCACGAAAGTGCGGAC ((((((....)))..))), in that order: -17.4 kcal/mol and 45 °C.
Regarding GTCCACGAAAGTGTGAC ((((((....))).))), the folding enthalpy in data set [1] is -22.4 kcal/mol. Also, in data set [2], the Tm turned out to be 50.4 °C.
For the sequence GTCCACGGAAACGTAGAC (((.(((....))).))), the folding enthalpy in data set [1] was -26.6 kcal/mol. The Tm in data set [2] came to 41 °C.
Regarding GTCCACGGAAACGTGAAC ((.((((....)))).)), the folding enthalpy in data set [1] was -18.1 kcal/mol. For the same sequence, the Tm in data set [2] is 45.5 °C.
With GTCCAGACGAAAGTCGAC (((..(((....)))))), the folding enthalpy in data set [1] was -11.1 kcal/mol. The Tm in data set [2] was 36.9 °C.
For GTCCAGGCGAAAGCCGAC (((..(((....)))))), in that order: -9.61 kcal/mol and 37 °C.
As for GTCCAGTCGAAAGACGAC (((..(((....)))))), the folding enthalpy in data set [1] is -15 kcal/mol. In addition, in data set [2], the Tm was 34.8 °C.
For GTCCATCGAAAGATAGAC (((.(((....))).))), in that order: -30.5 kcal/mol and 35.2 °C.
Consider GTCCATCGAAAGATGAC (((.(((....)))))), for which the folding enthalpy in data set [1] was -16.9 kcal/mol. The Tm in data set [2] stood at 42.5 °C.
Taken in the same sequence, the figures for GTCCATGGAAACACGGAC ((((.((....)).)))) were -25 kcal/mol and 42.1 °C.
On to GTCCATGGAAACATGGGC (.(((((....))))).), for which the folding enthalpy in data set [1] is -42.9 kcal/mol. Also, in data set [2], the Tm stood at 54 °C.
For GTCCCACCGAAAGGTGAC (((..(((....)))))), in that order: -8.32 kcal/mol and 27 °C.
On to GTCCCAGCGAAAGCTGAC (((..(((....)))))), for which the folding enthalpy in data set [1] is -8.81 kcal/mol. The Tm in data set [2] came out at 22.4 °C.
Taken in the same sequence, the figures for GTCCCAGGAAACTGGAAC ((.((((....)))).)) were -22 kcal/mol and 35.8 °C.
Turning to GTCCCAGGAAACTGGGAC (((((((....))))))), the folding enthalpy in data set [1] is -35.7 kcal/mol. Moreover, the Tm in data set [2] came to 68.8 °C.
Consider GTCCCCCCGAAAGGGGAC (((..(((....)))))), for which the folding enthalpy in data set [1] is -16.9 kcal/mol. Moreover, in data set [2], the Tm was 59.5 °C.
On to GTCCCCCGAAAGGGTGAC (((.(((....))).))), for which the folding enthalpy in data set [1] is -28.1 kcal/mol. In addition, the Tm in data set [2] worked out at 52.5 °C.
On to GTCCCCGAAAGGGACGAC ((((((....)))..))), for which, in data set [1], the folding enthalpy was -18 kcal/mol. Moreover, the Tm in data set [2] worked out at 69.3 °C.
On to GTCCCCGAAAGGGGAGAC ((((((....)))..))), for which the folding enthalpy in data set [1] was -8.25 kcal/mol. Also, the Tm in data set [2] was determined as 54.2 °C.
For GTCCCCGAAAGGGTGGAC ((((((....)))..))), in that order: -14.8 kcal/mol and 48.9 °C.
Turning to GTCCCCGAAAGGGTTGAC ((((((....)))..))), the folding enthalpy in data set [1] was -15.3 kcal/mol. Further, in data set [2], the Tm was 33.7 °C.
For GTCCCGGGAAACCAGGAC ((((.((....)).)))), in that order: -22.7 kcal/mol and 46 °C.
Regarding GTCCGAGGAAACTCGGGC (.(((((....))))).), the folding enthalpy in data set [1] is -30.3 kcal/mol. The Tm in data set [2] is 59.5 °C.
Regarding GTCCGATCGAAAGATGAC (((..(((....)))))), in data set [1], the folding enthalpy was -10.7 kcal/mol. In addition, the Tm in data set [2] came out at 28.3 °C.
For GTCCGCCGAAAGGCGAC (((.(((....)))))), in that order: -9.54 kcal/mol and 52.5 °C.
Turning to GTCCGCGAAAGCGAGAC ((((((....))).))), the folding enthalpy in data set [1] was -14.2 kcal/mol. Moreover, in data set [2], the Tm came to 59.2 °C.
For GTCCGCGAAAGCGATGAC ((((((....)))..))), the folding enthalpy in data set [1] was -15.9 kcal/mol. Further, in data set [2], the Tm turned out to be 38.3 °C.
For GTCCGCGAAAGCGCAGAC ((((((....)))..))), in that order: -14.6 kcal/mol and 40.8 °C.
For GTCCGCGAAAGCGGGGAC ((((((....)))..))), in that order: -8.28 kcal/mol and 47.3 °C.
Taken in the same sequence, the figures for GTCCGCGAAAGCGTCGAC ((((((....)))..))) were -13.3 kcal/mol and 37.2 °C.
Consider GTCCGCGGAAACGCGAAC ((.((((....)))).)), for which, in data set [1], the folding enthalpy is -16.5 kcal/mol. Further, in data set [2], the Tm came out at 50.9 °C.
As to GTCCGCGGAAACGTGGGC (.((.((....)).)).), in data set [1], the folding enthalpy is -26.5 kcal/mol. The Tm in data set [2] came out at 53 °C.
Taken in the same sequence, the figures for GTCCGGACGAAAGTCGAC (((..(((....)))))) were -14 kcal/mol and 35.5 °C.
Consider GTCCGGGGAAACCCGGGC (.(((((....))))).), for which, in data set [1], the folding enthalpy was -21.6 kcal/mol. The Tm in data set [2] turned out to be 65 °C.
For GTCCGTCGAAAGACAGAC (((.(((....))).))), the folding enthalpy in data set [1] was -22.3 kcal/mol. Also, in data set [2], the Tm was determined as 47 °C.
For GTCCTACGAAAGTAGAC (((.(((....)))))), in that order: -18.1 kcal/mol and 39.6 °C.
Taken in the same sequence, the figures for GTCCTAGCGAAAGCTGAC (((..(((....)))))) were -12.7 kcal/mol and 31.5 °C.
Consider GTCCTCCGAAAGGATGAC (((.(((....))).))), for which the folding enthalpy in data set [1] was -30.7 kcal/mol. In addition, in data set [2], the Tm came to 48.6 °C.
Taken in the same sequence, the figures for GTCCTCGAAAGAGAGGAC ((((((....)))..))) were -30.2 kcal/mol and 52.9 °C.
For GTCCTCGAAAGAGCGGAC ((((((....)))..))), in that order: -22.1 kcal/mol and 36.1 °C.
Taken in the same sequence, the figures for GTCCTCGAAAGAGGTGAC ((((((....)))..))) were -11.6 kcal/mol and 35.5 °C.
For the sequence GTCCTCGAAAGAGTGGAC ((((((....)))..))), in data set [1], the folding enthalpy is -23.6 kcal/mol. Also, the Tm in data set [2] was determined as 41.6 °C.
For GTCCTCGGAAACGAGAAC ((.((((....)))).)), in that order: -20.7 kcal/mol and 39.7 °C.
For GTCCTGGGAAACCAGGGC (.(((((....))))).), in that order: -35.5 kcal/mol and 56.9 °C.
With GTCCTTCGAAAGAAGAC (((.(((....)))))), the folding enthalpy in data set [1] is -18.3 kcal/mol. The Tm in data set [2] came to 36.7 °C.
On to GTCCTTTCGAAAGAAGAC (((..(((....)))))), for which the folding enthalpy in data set [1] is -15.3 kcal/mol. The Tm in data set [2] stood at 28.5 °C.
For GTCGAACCGAAAGGTGAC (((..(((....)))))), in that order: -18 kcal/mol and 42 °C.
For GTCGAAGGAAACTTCGGC (.(((((....))))).), in that order: -43.1 kcal/mol and 51.3 °C.
Taken in the same sequence, the figures for GTCGACGAAAGTCCGGAC ((((((....)))..))) were -18.1 kcal/mol and 37 °C.
As for GTCGACGAAAGTCCTGAC ((((((....)))..))), in data set [1], the folding enthalpy was -12.9 kcal/mol. Moreover, the Tm in data set [2] was determined as 31.6 °C.
Take GTCGACGAAAGTCGGGAC ((((((....)))..))): in data set [1], the folding enthalpy is -10.5 kcal/mol. The Tm in data set [2] came to 39.1 °C.
For GTCGACGAAAGTCGTGAC ((((((....)))..))), in that order: -10 kcal/mol and 43.6 °C.
Taken in the same sequence, the figures for GTCGAGCGAAAGCTGAC (((.(((....)))))) were -20 kcal/mol and 57.7 °C.
For GTCGATCCGAAAGGAGAC (((..(((....)))))), in that order: -22.7 kcal/mol and 40 °C.
For the sequence GTCGCAGAAATGCGAC ((((((....)))))), the folding enthalpy in data set [1] is -38.1 kcal/mol. Besides, the Tm in data set [2] was 69.1 °C.
As for GTCGCAGGAAACTGTGAC (((.(((....))).))), the folding enthalpy in data set [1] is -42.4 kcal/mol. The Tm in data set [2] is 53.9 °C.

Source of the values: the array DNA melting data of Ke et al. (doi:10.1101/2024.01.08.574731).
